Screens as filed in PubChem.
Rin1-Abl PPI inh = inhibitors of Rin1-Abl protein binding, primary screen, biochemical, TR-FRET. AID 588664, 2011. Tyrosine-protein kinase ABL1 (Homo sapiens) + Ras and Rab interactor 1 (Homo sapiens), …. inhibition, % at 7.35 µM. hit rate 0.4% among 360,000; in the data active means inhibition above about 5%, passing the limit was not always enough
PDI turbidity = inhibitors of human PDI, primary screen, biochemical, turbidity, single point, plate reader. PDI insulin aggregation turbidity, A650, 90 min. inhibition, % at 10 µM. hit rate 0.052% among 350,000;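 active means mean inhibition across replicates of 30% or more, whatever share of single replicates reach that level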
CAL PDZ FP-1 = CAL PDZ peptide-binding inhibitors, primary screen, biochemical, fluorescence polarization, Cer-tagged CAL PDZ, HTS; purified CAL PDZ, TMR-peptide fluorescence polarization, 1 h; inhibition, % at 20 µM; Golgi-associated PDZ and coiled-coil motif-containing protein (Homo sapiens), Q9HD26; hit rate 0.02% among 330,000;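 active means highest replicate inhibition of at least 40%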
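System: tagged CAL PDZ domain. Schedule: 1 h room-temperature incubation prior to read. Signal: fluorescence polarization (mP). Measure: percent inhibition from loss of millipolarization.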
CAL PDZ FP-2 = untagged CAL PDZ binding inhibitors, primary screen, biochemical, fluorescence polarization, HTS; hit rate 0.92% among 300,000; inhibition, % at 24.9 µM; Golgi-associated PDZ and coiled-coil motif-containing protein (Homo sapiens), Q9HD26; purified CAL PDZ, TMR-peptide fluorescence polarization, 1 h;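 active means mean inhibition of at least 30% with at least half of replicates also reaching 30%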
ERAP1 HTS inh = human ERAP1 aminopeptidase inhibitors, primary screen, biochemical, single point, plate reader; Endoplasmic reticulum aminopeptidase 1 (Homo sapiens), Q9NZ08; recombinant ERAP1, Leu-AMC fluorescence, 60 min; inhibition, % at 10.7 µM; hit rate 0.15% among 340,000;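 active means mean replicate inhibition of at least 30%, or all replicates individually reaching that 30% level; inactive means mean below 30% and not every replicate reaching it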
ERp5 block = inhibitors of ERp5-driven insulin aggregation, primary screen, biochemical, turbidity, absorbance 650 nm, single point. 90 min. Protein disulfide-isomerase A6 (Homo sapiens), Q15084. hit rate 0.05% among 350,000. AID 651711, 2012. inhibition, % at 9.99 µM;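 active means mean replicate inhibition above about 25%, with every replicate also reaching it, limit read from the data, passing the limit was not always enough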
Numbers stand for hits; . = inactive; / = no result given. This is a sample that favours compounds with a hit; in the whole collection about 1.1% have one here.

SMILES	Rin1-Abl PPI inh	PDI turbidity	CAL PDZ FP-1	CAL PDZ FP-2	ERAP1 HTS inh	ERp5 block
COc1ccc(CCN(C)C(=O)c2c(C)nn(CC(C)C)c2Cl)cc1OC	.	.	.	104	.	.
COc1ccc(S(=O)(=O)Nc2ccc3c(c2)C(=O)N([C@@H](C)CO)C[C@H](C)[C@@H](CN(C)C(=O)NC(C)C)OCCCC[C@@H](C)O3)cc1	/	/	/	/	.	.
COc1cccc(S(=O)(=O)N[C@@H]2CC[C@H](CC(=O)NCc3ccc(Cl)cc3)O[C@H]2CO)c1	/	/	/	/	.	.
CC1(C)CC(N2CCCC2)=CC(=[N+]2CCCC2)C1	.	.	.	.	63	.
CCS(=O)(=O)c1nc(S(=O)(=O)c2ccc(C)cc2)c(N2CCC3(CC2)OCCO3)s1	.	.	.	.	.	.
CN(C)C(=O)C[C@H]1C=C[C@@H](NC(=O)C2CCOCC2)[C@H](CO)O1	/	/	/	/	.	.
C[C@@H]1CN([C@@H](C)CO)S(=O)(=O)c2ccc(C#Cc3ccncc3)cc2O[C@@H]1CN(C)CC1CC1	/	/	/	/	.	.
O=C(O)CSc1nc2c(c(C(F)(F)F)n1)CCc1ccccc1-2	.	.	.	.	.	.
CCCCCCC(=O)N(O)C1CC(=O)N(c2ccc(C)cc2)C1=O (centres undefined)	.	.	.	/	/	/
Cc1ccc(Cl)c(NC(=O)COC(=O)C2CCC2)c1Cl	.	.	.	55	.	.
N#C/C(C(=O)NCCc1ccccc1)=C1/N=C(NC(=O)c2cccs2)c2ccccc21	.	.	.	.	.	.
CCOC(=O)CN1C(=O)c2ccccc2C1=O	.	.	.	51	/	/
NS(=O)(=O)c1ccc(CNC(=S)NCc2ccc(F)cc2)cc1	.	.	.	38.9	.	.
CCN(CC)CCCNC(=O)c1cn(CC(C)C)c(=O)c2c1c1ccccc1n2C	.	.	.	50	.	.
CN(C)C(=O)c1ccc(-c2ccc([C@H]3[C@H](CO)N4CCCCN(C(=O)C5CCCC5)C[C@@H]34)cc2)cc1	/	/	/	/	.	.
C[C@@H]1CN([C@H](C)CO)C(=O)c2cc(/C=C/c3ccccc3)cnc2O[C@H]1CN(C)C(=O)C1CCC1	/	/	/	/	.	.
COC(=O)C(C(=O)OC)=C(/C=C/N(C)C)N(C)C	.	.	.	46	/	/
CCOC(=O)C1CCN(c2nc(-c3ccc(C)cc3)nc3ccccc23)CC1	.	.	.	84.8	.	.
COc1cccc(N2CCN(CC(=O)NCc3ccccc3)CC2)c1	.	.	.	50	.	.
Cc1ccc(S(=O)(=O)C=CS(=O)(=O)c2ccc(C)cc2)cc1	.	.	/	/	.	31
CCOc1cc(N2CCOCC2)c(OCC)cc1NC(=O)COC(=O)c1ccc([N+](=O)[O-])o1	.	.	.	92	.	.
Cc1ccc(CN2C(=NC(=O)CCC(=O)O)SC3CS(=O)(=O)CC32)cc1 (centres undefined)	.	.	.	.	.	.
C[C@H](CO)N1C[C@H](C)[C@@H](CN(C)S(=O)(=O)c2cn(C)cn2)Oc2ccc(NS(=O)(=O)c3ccccc3)cc2CC1=O	/	/	/	/	.	.
CC[C@]12c3[nH]c4ccccc4c3CCN1C(=O)C(CC(=O)NCCCN(C)C)C[C@@H]2C(=O)N1CCN(C(=O)c2ccco2)CC1 (some centres undefined)	.	.	.	.	.	.
Cc1ccc(C(=O)OCC(=O)NCCN2C(=O)CSC2=O)cc1[N+](=O)[O-]	.	.	.	.	.	.
C#CCOCCOCCOCCNc1nc(N2CCN(C(=O)[C@H](CCCCN)n3cc(CCCC)nn3)CC2)nc(N2CCN(C(=O)[C@H](Cc3ccc(O)cc3)n3cc(CCO)nn3)CC2)n1	.	129	.	.	/	/
CN(Cc1nccn1C)C(=O)c1cc(COc2ccc3ncccc3c2)on1	.	.	.	41.9	.	.
Cc1cc(C)c(S(=O)(=O)n2ccc3ccccc32)c(C)c1	.	.	.	.	/	/
CCN(CC)S(=O)(=O)c1ccc(N2CCOCC2)c(NS(=O)(=O)c2ccc(C)c(C)c2)c1	.	.	.	89	/	/
